hIAP activ = increases human intestinal alkaline phosphatase activity | P09923 | activation factor at 10 µM | purified human IAP, CDP-Star luminescence, 30 min; stronger effect = higher value; 1 = vehicle-only enzyme, 0 = enzyme-free background | 330,000 tested, 0.16% active;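 active = activation factor of the enzyme at least 2-fold when tested at 20 µM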
Target sequence (P09923 whole entry, looked up): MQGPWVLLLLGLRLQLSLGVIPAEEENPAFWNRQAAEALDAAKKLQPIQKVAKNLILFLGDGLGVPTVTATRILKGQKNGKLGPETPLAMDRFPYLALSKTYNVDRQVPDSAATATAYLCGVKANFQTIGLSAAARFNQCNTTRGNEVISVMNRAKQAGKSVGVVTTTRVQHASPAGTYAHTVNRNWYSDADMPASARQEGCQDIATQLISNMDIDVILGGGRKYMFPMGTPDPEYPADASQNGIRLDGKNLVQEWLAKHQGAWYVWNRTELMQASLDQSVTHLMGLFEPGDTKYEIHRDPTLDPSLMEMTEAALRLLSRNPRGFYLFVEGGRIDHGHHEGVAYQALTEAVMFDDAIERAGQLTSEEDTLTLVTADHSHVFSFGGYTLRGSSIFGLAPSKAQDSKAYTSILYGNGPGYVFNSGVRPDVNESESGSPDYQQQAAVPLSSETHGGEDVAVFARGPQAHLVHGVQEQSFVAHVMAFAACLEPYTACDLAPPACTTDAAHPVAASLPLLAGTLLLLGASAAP
hIAP inh = human IAP inhibition; inhibition, % at 10 µM; P09923; purified IAP, CDP-Star luminescence, 30 min; 330,000 tested, 0.12% active; AID 2544;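 active = inhibition reaching a set limit with compound at 10 µM in the primary screen, cut at about 35% in these data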;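 note: plate controls were DMSO wells with enzyme for no effect and no-enzyme buffer wells for full effect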
mIAP activ = mouse IAP activation. muIAP, CDP-Star luminescence, 30 min; stronger effect = higher value; 1 = vehicle-only enzyme signal, 0 = enzyme-free wells. activation factor at 10 µM. 330,000 tested, 0.24% active;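 active = activation factor of at least 2 at 20 µM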
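System: mouse IAP enzyme. Reagent: CDP-Star chemiluminescent phosphatase substrate. Benchmarks: DMSO wells, no-enzyme wells. Times: 30 min enzyme-substrate-compound incubation at room temperature. Detection: luminescence from enzymatic CDP-Star hydrolysis. Doses: test compounds delivered from DMSO solution.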
bIAP inh = blocks bovine intestinal alkaline phosphatase activity. purified bovine IAP, CDP-star luminescence, 30 min. inhibition, % at 20 µM. 190,000 tested, under 10 active. AID 1019;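 active = over 50% inhibition of intestinal alkaline phosphatase at 20 µM in the single-dose screen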
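Assay system – bovine IAP enzyme · Quantity – bovine IAP at 1/65,000,000 final dilution · Detection – CDP-star luminescence signal · Times – 30 min reaction at room temperature · Also added – CDP-star substrate at 30 µM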
bIAP act = increases bovine intestinal alkaline phosphatase activity | AID 1016 | purified bovine IAP, CDP-star luminescence, 30 min; stronger effect = higher value; fold of DMSO-control signal, blank-subtracted | activation factor at 20 µM | 200,000 tested, 0.17% active;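 active = activation factor of 2 or more at 20 µM, a signal rise over negative controls twice the positive control's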
mIAP block = mouse IAP inhibition. purified mouse IAP, CDP-Star luminescence, 30 min. 330,000 tested, 0.2% active. inhibition, % at 10 µM. AID 2806;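 active = inhibition of at least 40% at 10 µM in the primary screen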;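 note: plate controls were DMSO with enzyme for no effect and no enzyme wells for full effect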
mIAP inh conf = mouse IAP inhibition confirmation; shares compounds with mIAP block; inhibition, % at 10 µM; AID 434971; purified mouse IAP, CDP-Star luminescence, 30 min; 11,000 tested, 4.7% active;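 active = inhibition of at least 40% at 10 µM in either of the two replicates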;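 note: plate controls were DMSO wells with enzyme for no effect and buffer wells lacking enzyme for full effect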
* hit, by the source's call; i = inactive; / = no result shown. Most compounds without a hit are left out; they make up all but 0.79% or so of the library.

SMILES	hIAP activ	hIAP inh	mIAP activ	bIAP inh	bIAP act	mIAP block	mIAP inh conf
Cc1onc(-c2ccccc2)c1CNC(=O)Nc1cccc(Cl)c1	1.26	-25.9	4.02*	/	/	-302.3	-132.6
Cc1cc(-c2ccccc2)n(-c2ccccc2)n1	1.21	-21.0	0.275	/	/	72.5*	85.4*
CC(C)C(NS(=O)(=O)c1cccs1)C(=O)N1CCC(C(N)=O)CC1 (configuration not stated)	1.09	-9.2	0.944	/	/	5.6	/
C/C(CC(=O)Nc1ccc2ccccc2c1)=N\NC(=O)c1ccc(O)c(O)c1	1.06	-5.6	0.535	/	/	46.5*	67.0*
CSc1ncccc1C(=O)NCc1nnc2ccccn12	0.879	12.1	1.02	/	/	-2.4	/
Cn1c(C=O)c(C#Cc2ccccc2)c2ccccc21	0.889	11.1	0.82	/	/	18.0	/
O=C1c2c(O)cc(O)cc2O[C@H](c2ccc(O)c(O)c2)[C@H]1O	1.05	-5.4	0.486	/	/	51.4*	59.1*
C=CCn1cc(CN2CCC(C(=O)Nc3cccc(-c4cccc(F)c4)c3)CC2)c(C)n1	0.791	20.9	2.49*	/	/	-149.3	-194.1
CCC(C)N(C(=O)CSc1nnc(-c2cccs2)n1C1CC1)C1CCS(=O)(=O)C1 (configuration not stated)	0.93	7.0	1.03	/	/	-3.1	/
Cc1cccc(N(CC(=O)N2CCc3ccccc3C2)S(C)(=O)=O)c1C	1.26	-25.9	1.02	/	/	-1.8	/
C=CCn1c(SCC(=O)c2ccc(O)c(O)c2)nnc1-c1cccc(OC)c1	0.91	9.0	0.592	/	/	40.8*	45.5*
O=C(O)CCN1C(=O)/C(=C\c2ccc(-c3nc4ccccc4s3)o2)SC1=S	1.19	-18.8	0.474	/	0.4	52.6*	62.2*
Nc1ccncc1N	1.21	-21.0	0.285	/	/	71.5*	74.9*
CCN(CC)C(=O)[C@H]1C[C@H](CC(=O)NCCc2ccccn2)C(=O)N2CCc3c([nH]c4cc(CCC(=O)N(C)C)ccc34)[C@]12C	/	/	1.08	/	/	-8.1	/
C#CCOCCOCCOCCNc1nc(N2CCN(C(=O)CCCCCCCCCCNC(=O)[C@H]([C@@H](C)CC)n3cc(CCCCN=C(N)N)nn3)CC2)nc(N2CCN(C(=O)CCCCCCCCCCNC(=O)[C@H](CCCN=C(N)N)n3cc(C[C@@H](C)CC)nn3)CC2)n1	1.49	-48.7	4.43*	/	/	-343.3	i
Cc1ccc(NC(=O)CN(C)C(=O)c2cccnc2Nc2cccc(C(F)(F)F)c2)cc1	0.905	9.5	1.04	/	/	-3.9	/
COc1cc(OC)c(-c2c3cc(O)c(=O)cc-3oc3cc(O)c(O)cc23)cc1OC	1.14	-13.9	0.557	-1.9	1	44.3*	59.4*
S=c1[nH]nc(-c2ccccc2Cl)n1Cc1ccccc1	1.07	-7.0	0.941	7.7	0.9	5.9	/
O=C(CSC1=NS(=O)(=O)c2cc(Cl)ccc2N1)Nc1cccc(F)c1	0.922	7.8	0.944	/	/	5.6	/
C#CCOCCOCCOCCNc1nc(N2CCN(C(=O)CCCCCCCCCCNC(=O)[C@H](CO)n3cc(CCCCCN)nn3)CC2)nc(N2CCN(C(=O)CCCCCCCCCCNC(=O)[C@H](CCCN=C(N)N)n3cc(C[C@@H](C)CC)nn3)CC2)n1	0.985	1.5	1.52	/	/	-51.7	/
FC(F)Sc1ccc(NC(=S)NC(c2ccccc2)c2ccccc2)cc1	1.72	-71.8	12*	13.1	0.9	i	-276.7
CCOc1ccc(C2NC(=O)NC(C)=C2C(=O)OCc2ccccc2)cc1 (configuration not stated)	0.979	2.1	1.02	/	/	-1.8	/
CCn1cc(CN2CCC(C(=O)Nc3cccc(-c4cccc(F)c4)c3)CC2)cn1	1.03	-2.7	2.04*	/	/	-103.8	-166.1
CCOC(=O)CN1C(=O)/C(=C2\SC(=S)N(NC(=O)c3cccnc3)C2=O)c2ccccc21	0.85	15.0	0.485	/	/	51.5*	52.8*
CC(C(=O)N(C)c1ccccc1)N1CCN(C(=O)c2ccccc2)CC1 (configuration not stated)	1.04	-4.2	1.09	/	/	-9.1	/
Nc1nc(-c2ccco2)c(-c2ccco2)s1	0.752	24.8	0.327	22.2	0.8	67.3*	69.0*
COc1ccc(C(=O)Nc2c(Cl)cc(Cl)cc2C(=O)N2CCOCC2)cc1	0.868	13.2	0.923	-14.2	1.1	7.7	/
CC1=CN2C(=N)/C(=C\c3cn(CCCOc4ccccc4)c4ccccc34)C(=O)N=C2S1	1.12	-12.0	1.03	21.1	0.8	-3.1	/
CCC(C(=O)Nc1ccc2c(c1)OCCO2)n1c(=O)[nH]c2ccccc2c1=O (configuration not stated)	0.665	33.5	1.12	/	/	-11.9	/
N=C1/C(=C\c2coc3ccc(O)cc3c2=O)C(=O)N=C2SC=CN12	1.07	-6.6	0.411	/	/	58.9*	64.1*

Source: PubChem (Sanford-Burnham Center for Chemical Genomics)
